Laboratory results: ChEMBL document CHEMBL3526132, “In vitro metabolism of BIIB021, an inhibitor of heat shock protein 90, in liver microsomes and hepatocytes of rats, dogs, and humans and recombinant human cytochrome P450 isoforms” (Drug Metab Dispos, 2012)
One block for each compound: values may come before it.

What was measured:
[1] = Drug metabolism in human liver cytosol assessed as CF2483 metabolite formation at 10 uM after 30 mins by LC-RAM-MS analysis in presence of aldehyde oxidase inhibitor menadione; format: ADME; conditions: 0.5 h
Summary of the method: (§1)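 Human liver cytosol (1 mg/mL protein) incubated with 10 µM [14C]BIIB021 (0.5 µCi/mL) in 100 mM phosphate buffer, pH 7.4, for 30 min. Reaction quenched with ice-cold acetonitrile, then centrifuged 10 min at 4°C, and supernatant analysed by LC-MS. Where used, inhibitors (isovanillin 100 µM, menadione 100 µM, allopurinol 100 µM, raloxifene 50 µM) were preincubated in cytosol 10 min at 37°C before substrate addition.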

Liver microsome [2] = assay: Drug metabolism in human liver microsomes assessed as CF2246 metabolite formation at 10 uM […] by LC-RAM-MS analysis in presence of anti-CYP2B6 monoclonal antibody; format: ADME
Summary of the method: (§2)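 All components except substrate and NADPH were preincubated 15 min on ice, then 5 min at 37°C. Substrate and NADPH were added and incubated 60 min at 37°C. Incubations without antibody served as positive controls.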

Liver microsome [3] = assay: Drug metabolism in human liver microsomes assessed as CF2246 metabolite formation at 10 uM after […] by LC-RAM-MS analysis in presence of anti-CYP2A6 monoclonal antibody; format: ADME; summary of the method: as §2
CYP3A4 = CYP3A4 (Homo sapiens, UniProt P08684); assay: Drug metabolism assessed as unchanged drug level in baculovirus-infected Sf9 cell microsomes expressing human recombinant CYP3A4 at 10 uM after 30 mins by LC-RAM-MS analysis; format: ADME; conditions: read-out: Drug metabolism
Chain of CYP3A4 (P08684 whole entry): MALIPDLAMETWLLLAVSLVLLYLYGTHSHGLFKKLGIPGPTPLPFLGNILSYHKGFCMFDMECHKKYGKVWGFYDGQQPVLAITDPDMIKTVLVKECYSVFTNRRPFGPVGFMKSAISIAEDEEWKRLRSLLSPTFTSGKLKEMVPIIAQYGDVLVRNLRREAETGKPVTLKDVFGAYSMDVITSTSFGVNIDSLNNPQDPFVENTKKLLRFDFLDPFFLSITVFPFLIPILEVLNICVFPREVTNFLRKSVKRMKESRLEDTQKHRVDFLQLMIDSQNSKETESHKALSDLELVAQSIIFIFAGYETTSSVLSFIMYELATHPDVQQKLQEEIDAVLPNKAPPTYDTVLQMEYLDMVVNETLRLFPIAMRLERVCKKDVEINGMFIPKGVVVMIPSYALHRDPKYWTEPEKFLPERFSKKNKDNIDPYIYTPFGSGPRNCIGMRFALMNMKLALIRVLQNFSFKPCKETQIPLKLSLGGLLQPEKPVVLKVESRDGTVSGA
Summary of the method: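 Microsomes from baculovirus-infected Sf9 cells expressing recombinant human CYP3A4 with CYP450 reductase (50 pmol/mL) incubated in duplicate with 10 µM [14C]BIIB021 (0.5 µCi/mL) in 100 mM potassium phosphate pH 7.4. Reaction started with 1 mM NADPH (final), run 30 min at 37°C with gentle shaking, stopped with ice-cold acetonitrile containing 0.1% formic acid, centrifuged, and supernatant analysed by LC-MS.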

[4] = Drug metabolism in human liver cytosol assessed as CF2483 metabolite formation at 10 uM after 30 mins by LC-RAM-MS analysis; format: ADME, tissue-based; conditions: 0.5 h; summary of the method: as §1
[5] = Drug metabolism in human liver cytosol assessed as CF2483 metabolite formation at 10 uM after 30 mins by LC-RAM-MS analysis in presence of aldehyde oxidase inhibitor isovanillin; format: ADME; conditions: 0.5 h; summary of the method: as §1
Liver microsome [6] = assay: Drug metabolism in human liver microsomes assessed as CF3785 metabolite formation at 10 uM […] by LC-RAM-MS analysis in presence of anti-CYP2D6 monoclonal antibody; format: ADME; summary of the method: as §2
[7] = Drug metabolism in human liver cytosol assessed as CF2483 metabolite formation at 10 uM after 30 mins by LC-RAM-MS analysis in presence of aldehyde oxidase inhibitor raloxifene; format: ADME; conditions: 0.5 h; summary of the method: as §1
Liver microsome [8] = assay: Drug metabolism in human liver microsomes assessed as CF2246 metabolite formation at 10 uM after […] by LC-RAM-MS analysis in presence of anti-CYP2D6 monoclonal antibody; format: ADME; summary of the method: as §2
Liver microsome [9] = assay: Drug metabolism in human liver microsomes assessed as CF3785 metabolite formation at 10 uM […] by LC-RAM-MS analysis in presence of anti-CYP2B6 monoclonal antibody; format: ADME; summary of the method: as §2
Liver microsome [10] = assay: Drug metabolism in human liver microsomes assessed as CF3785 metabolite formation at 10 uM […] by LC-RAM-MS analysis in presence of anti-CYP1A2 monoclonal antibody; format: ADME; summary of the method: as §2
[11] = Drug metabolism in human liver cytosol assessed as CF2483 metabolite formation at 10 uM after 30 mins by LC-RAM-MS analysis in presence of xanthine oxidase inhibitor allopurinol; format: ADME; conditions: 0.5 h; summary of the method: as §1
Liver microsome [12] = assay: Drug metabolism in human liver microsomes assessed as CF2246 metabolite formation at 10 uM after […] by LC-RAM-MS analysis in presence of anti-CYP2E1 monoclonal antibody; format: ADME; summary of the method: as §2
Liver microsome [13] = assay: Drug metabolism in human liver microsomes assessed as CF3785 metabolite formation at 10 uM […] by LC-RAM-MS analysis in presence of anti-CYP2A6 monoclonal antibody; format: ADME; summary of the method: as §2
Liver microsome [14] = assay: Drug metabolism in human liver microsomes assessed as CF3785 metabolite formation at 10 uM […] by LC-RAM-MS analysis in presence of anti-CYP2E1 monoclonal antibody; format: ADME; summary of the method: as §2
Liver microsome [15] = assay: Drug metabolism in human liver microsomes assessed as CF2246 metabolite formation at 10 uM […] by LC-RAM-MS analysis in presence of anti-CYP1A2 monoclonal antibody; format: ADME; summary of the method: as §2
Liver microsome [16] = assay: Drug metabolism in human liver microsomes assessed as CF2246 metabolite formation at 10 uM after […] by LC-RAM-MS analysis in presence of anti-CYP3A4 monoclonal antibody; format: ADME; summary of the method: as §2
Liver microsome [17] = assay: Drug metabolism in human liver microsomes assessed as CF2246 metabolite formation at 10 uM […] by LC-RAM-MS analysis in presence of anti-CYP2C19 monoclonal antibody; format: ADME; summary of the method: as §2
Liver microsome [18] = assay: Drug level in human liver microsomes treated with [14C]BIIB021 at 10 uM after 90 mins by LC-RAM-MS analysis in presence of anti-CYP2B6 monoclonal antibody; format: ADME; conditions: 1.5 h
Liver microsome [19] = assay: Drug level in human liver microsomes treated with [14C]BIIB021 at 10 uM after 90 mins by LC-RAM-MS analysis in presence of anti-CYP2D6 monoclonal antibody; format: ADME; conditions: 1.5 h
Liver microsome [20] = assay: Drug level in human liver microsomes treated with [14C]BIIB021 at 10 uM […] by LC-RAM-MS analysis in presence of anti-CYP1A2 monoclonal antibody; format: ADME; conditions: 1.5 h
Liver microsome [21] = assay: Drug level in human liver microsomes treated with [14C]BIIB021 at 10 uM […] by LC-RAM-MS analysis in presence of anti-CYP2E1 monoclonal antibody; format: ADME; conditions: 1.5 h
Liver microsome [22] = assay: Drug level in human liver microsomes treated with [14C]BIIB021 at 10 uM after 90 mins by LC-RAM-MS analysis in presence of anti-CYP2A6 monoclonal antibody; format: ADME; conditions: 1.5 h
[23] = Drug level in human liver cytosol treated with [14C]BIIB021 at 10 uM after 30 mins by LC-RAM-MS analysis; format: ADME, tissue-based; conditions: 0.5 h; summary of the method: as §1
[24] = Drug level in human liver cytosol treated with [14C]BIIB021 at 10 uM after 30 mins by LC-RAM-MS analysis in presence of xanthine oxidase inhibitor allopurinol; format: ADME, tissue-based; conditions: 0.5 h; summary of the method: as §1
Liver microsome [25] = assay: Drug level in human liver microsomes treated with [14C]BIIB021 at 10 uM […] by LC-RAM-MS analysis in presence of anti-CYP2C19 monoclonal antibody; format: ADME; conditions: 1.5 h
Liver microsome [26] = assay: Drug level in human liver microsomes treated with [14C]BIIB021 at 10 uM after 90 mins by LC-RAM-MS analysis in presence of anti-CYP3A4 monoclonal antibody; format: ADME; conditions: 1.5 h

Drug metabolism [1]: metabolite_not_detected
Drug metabolism (Liver microsome [2]): metabolite_detected
Drug metabolism (Liver microsome [3]): metabolite_detected
remaining at 0.5 h, 10 µM (CYP3A4): 70%
Drug metabolism [4]: metabolite_detected
Drug metabolism [5]: metabolite_not_detected
Drug metabolism (Liver microsome [6]): metabolite_detected
Drug metabolism [7]: metabolite_not_detected
Drug metabolism (Liver microsome [8]): metabolite_detected
Drug metabolism (Liver microsome [9]): metabolite_detected
Drug metabolism (Liver microsome [10]): metabolite_detected
Drug metabolism [11]: metabolite_detected
Drug metabolism (Liver microsome [12]): metabolite_detected
Drug metabolism (Liver microsome [13]): metabolite_detected
Drug metabolism (Liver microsome [14]): metabolite_detected
Drug metabolism (Liver microsome [15]): metabolite_detected
Drug metabolism (Liver microsome [16]): metabolite_detected
Drug metabolism (Liver microsome [17]): metabolite_detected
Structure (SMILES): COc1c(C)cnc(Cn2[14cH]nc3c(Cl)nc(N)nc32)c1C

Drug metabolism (Liver microsome [18]): metabolite_detected
Drug metabolism (Liver microsome [19]): metabolite_detected
Drug metabolism (Liver microsome [20]): metabolite_detected
Drug metabolism (Liver microsome [21]): metabolite_detected
Drug metabolism (Liver microsome [22]): metabolite_detected
Structure (SMILES): COc1c(CO)cnc(Cn2cnc3c(Cl)nc(N)nc32)c1C

Drug metabolism [23]: metabolite_detected
Drug metabolism [24]: metabolite_detected
Structure (SMILES): COc1c(C)cnc(Cn2c(O)nc3c(Cl)nc(N)nc32)c1C

Drug metabolism (Liver microsome [18]): metabolite_detected
Drug metabolism (Liver microsome [25]): metabolite_detected
Drug metabolism (Liver microsome [19]): metabolite_detected
Drug metabolism (Liver microsome [20]): metabolite_detected
Drug metabolism (Liver microsome [21]): metabolite_detected
Drug metabolism (Liver microsome [22]): metabolite_detected
Drug metabolism (Liver microsome [26]): metabolite_detected
Structure (SMILES): Cc1cnc(Cn2cnc3c(Cl)nc(N)nc32)c(C)c1O
